From PubChem
NS3 helicase inh: inhibitors of HCV NS3 helicase, primary screen, biochemical, Cy5 molecular beacon fluorescence | 290,000 tested, 0.56% active | inhibition, % at 10.9 µM | NS3 helicase DNA unwinding | Hepatitis C virus NS3 helicase;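 active = inhibition above the mean of all tested compounds plus 3 SD, set per campaign, cut at about 35% in these data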;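 note: 0% = DMSO wells and 100% = thioflavine S control wells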
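System: Hepatitis C virus NS3 helicase domain fragment enzyme | Reagent: Annealed dual-labelled DNA beacon duplex, ATP-started | Compound dosing: 10.9 µM single point, 0.8% DMSO | Incubation: 1 h reaction at 25 °C, ATP-initiated | Technique: Cy5 fluorescence | Evaluation: Percent inhibition from t60/t0 fluorescence ratio | Benchmarks: Low DMSO, high thioflavine S at 110 µM | Replication: Singlicate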
HCV core dimer: inhibitors of HCV core protein dimerization, primary screen, biochemical, TR-FRET, high-throughput. 300,000 tested, 0.33% active. TR-FRET GST/Flag-core106 dimerization, 1536-well. inhibition, % at 5 µM;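 active = inhibition above the mean of all tested compounds plus 3 SD, set per screening campaign, cut at about 45% in these data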
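Assay system: Tagged HCV core106 pair (GST and Flag) | Buffer or medium: KF-containing HEPES buffer, pH 7.45, DTT, CHAPS, BSA | Also added: Eu donor and XL665 acceptor anti-tag antibodies | Dosing: One concentration, 5 µM, in 0.5% DMSO | Timing: 4 h at 22.5 °C | Technique: TR-FRET 671 and 617 nm emission | Repeats: Singlicate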
A3A deaminase: APOBEC3A ssDNA deaminase inhibitors, primary screen, selectivity assay for APOBEC3G inhibitor project, biochemical, FAM/TAMRA oligo cleavage fluorescence; DNA dC->dU-editing enzyme APOBEC-3A (Homo sapiens), P31941; inhibition, % at 20 µM; recombinant A3A, FAM/TAMRA ssDNA deamination fluorescence; 330,000 tested, 0.41% active;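 active = at least 40% inhibition at 20 µM here, with at most 30% in a related deaminase screen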;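 note: plate controls were A3A with DMSO for no effect and wells lacking A3A enzyme for full effect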
Target sequence (P31941 whole entry, looked up): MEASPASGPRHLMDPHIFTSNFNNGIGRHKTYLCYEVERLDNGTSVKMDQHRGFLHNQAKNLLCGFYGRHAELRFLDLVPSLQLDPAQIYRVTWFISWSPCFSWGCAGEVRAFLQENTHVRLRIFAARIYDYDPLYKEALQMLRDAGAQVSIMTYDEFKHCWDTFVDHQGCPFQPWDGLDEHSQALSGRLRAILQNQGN
ABHD5 PLIN5 PPI: ABHD5-PLIN5 interaction inhibitors, primary screen, cell lysate, split luciferase complementation, luminescence. Perilipin-5 (Homo sapiens) + 1-acylglycerol-3-phosphate O-acyltransferase ABHD5 (Homo …. Split G. princeps luciferase complementation, 4 h. inhibition, % at 4 µM. 360,000 tested, 0.78% active;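 active = inhibition above the mean inhibition across every tested compound plus 3 SD, cut at about 22% in these data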;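 note: 0% = DMSO only wells and the 100% control is not disclosed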
PRMT1 FP inh: PRMT1 methyltransferase inhibitors, primary screen, biochemical, fluorescence polarization; Protein arginine N-methyltransferase 1 (Homo sapiens), Q99873; recombinant PRMT1, activity-based probe fluorescence polarization; inhibition, % at 2.79 µM; 370,000 tested, 1.3% active;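 active = inhibition above about 21% made by adding two undisclosed values, limit read from the data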
Target sequence (Q99873 whole entry, looked up): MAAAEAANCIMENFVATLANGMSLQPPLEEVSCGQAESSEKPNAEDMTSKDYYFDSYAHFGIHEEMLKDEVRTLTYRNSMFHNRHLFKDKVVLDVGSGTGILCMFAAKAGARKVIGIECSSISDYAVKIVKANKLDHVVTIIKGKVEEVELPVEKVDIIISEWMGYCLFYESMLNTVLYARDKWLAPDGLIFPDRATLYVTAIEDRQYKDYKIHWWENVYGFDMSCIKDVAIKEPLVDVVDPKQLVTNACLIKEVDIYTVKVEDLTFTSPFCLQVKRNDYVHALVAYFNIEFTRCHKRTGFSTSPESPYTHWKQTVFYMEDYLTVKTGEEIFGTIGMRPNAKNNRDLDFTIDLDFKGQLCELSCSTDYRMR
APOBEC3G inh: APOBEC3G DNA deaminase inhibitors, primary screen, biochemical, fluorescence, single-stranded DNA substrate, uHTS. inhibition, % at 20 µM. DNA dC->dU-editing enzyme APOBEC-3G (Homo sapiens), Q9HC16. 330,000 tested, 0.28% active. AID 493012, 2011. recombinant A3G, ssDNA deamination FAM/TAMRA fluorescence;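 active = inhibition of at least 40% at 20 µM, with no more than 30% in the related APOBEC3A deaminase screen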;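 note: plate controls were DMSO wells with A3G for no effect and wells lacking A3G enzyme for full effect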
PRMT1 inh conf: PRMT1 methyltransferase inhibitors, confirmation, biochemical, fluorescence polarization, triplicate; shares compounds with PRMT1 FP inh; recombinant His-PRMT1, activity-based probe fluorescence polarization; inhibition, % at 2.79 µM; 3,300 tested, 42% active; AID 687036, 2013;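 active = mean inhibition across replicates above the hit cutoff derived for the earlier primary screen, cut at about 22% in these data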
Starred values were filed as active, the others as inactive. This is a sample that favours compounds with a hit; in the whole collection about 2.9% have one here.

How did CC(=O)Oc1ccc(C(=O)[C@H]2[C@H]3C(=O)N(c4ccc(C)cc4)C(=O)[C@H]3[C@@H]3C=CC=NN32)cc1 do in these assays?
NS3 helicase inh: 34; HCV core dimer: 45; A3A deaminase: 1; ABHD5 PLIN5 PPI: 5; PRMT1 FP inh: 1; APOBEC3G inh: 9

How did Cc1csc(NC(=O)CSc2sc3c(O)cc(=O)[nH]c3c2C#N)n1 do in these assays?
NS3 helicase inh: 22; HCV core dimer: 4; A3A deaminase: 33; ABHD5 PLIN5 PPI: -3; PRMT1 FP inh: 81*; APOBEC3G inh: 10; PRMT1 inh conf: 8

Results for COc1cccc(OCCn2cc(C(=O)c3ccco3)c3ccccc32)c1 ?
NS3 helicase inh: -9; HCV core dimer: 13; A3A deaminase: 0; ABHD5 PLIN5 PPI: 6; PRMT1 FP inh: -2; APOBEC3G inh: -3

What do the screens show for `CC(=O)Nc1cc(-c2ccccc2N(C)C)cn2c(-c3cccc(C(F)(F)F)c3)cnc12`?
ABHD5 PLIN5 PPI: -9; PRMT1 FP inh: 99*; PRMT1 inh conf: 1

Results for O=c1[nH]c2cc3c(cc2cc1CN(Cc1cccnc1)Cc1nnnn1Cc1ccco1)OCCO3 ?
NS3 helicase inh: -3; HCV core dimer: 9; A3A deaminase: 60; ABHD5 PLIN5 PPI: -24; PRMT1 FP inh: 35*; APOBEC3G inh: 56; PRMT1 inh conf: 27*

How did Cc1cc(Cl)ccc1OCc1n[nH]c(=S)n1C1CCCCC1 do in these assays?
NS3 helicase inh: -2; HCV core dimer: 13; A3A deaminase: -2; ABHD5 PLIN5 PPI: -22; PRMT1 FP inh: 26*; APOBEC3G inh: -5; PRMT1 inh conf: 2

What do the screens show for `CCOC(=O)N1CCc2c(sc(NC(=O)CN3CCOCC3)c2C#N)C1`?
NS3 helicase inh: 15; HCV core dimer: -11; A3A deaminase: 3; ABHD5 PLIN5 PPI: 3; PRMT1 FP inh: -5; APOBEC3G inh: 10

How did O=C1C=CC(=O)c2c(O)c(N3CCN(CCO)CC3)c(Cl)c(O)c21 do in these assays?
ABHD5 PLIN5 PPI: -7; PRMT1 FP inh: 52*; PRMT1 inh conf: 85*

Results for Cc1nc2ccc(NC3=NCCCCC3)cc2s1 ?
NS3 helicase inh: 3; HCV core dimer: 9; A3A deaminase: -1; ABHD5 PLIN5 PPI: -8; PRMT1 FP inh: 61*; APOBEC3G inh: 0; PRMT1 inh conf: 37*

What do the screens show for `COc1ccc(/C=N\NS(=O)(=O)c2ccc(Br)cc2)cc1COc1ccccc1[N+](=O)[O-]`?
NS3 helicase inh: -4; HCV core dimer: 8; A3A deaminase: -2; ABHD5 PLIN5 PPI: 2; PRMT1 FP inh: 0; APOBEC3G inh: -3

How did CC(/C=N/n1c(COc2ccccc2)n[nH]c1=S)=C\c1ccccc1 do in these assays?
NS3 helicase inh: 4; HCV core dimer: 0; A3A deaminase: -4; ABHD5 PLIN5 PPI: -7; PRMT1 FP inh: 27*; APOBEC3G inh: -8; PRMT1 inh conf: 5

How did COCCN(Cc1ccc(OC)cc1)c1c(C)nc2ccc(C(=O)Nc3ccc(NC(C)=O)cc3)cn12 do in these assays?
ABHD5 PLIN5 PPI: 0; PRMT1 FP inh: 0

How did CCOC(=O)c1ccc(NC(=S)N2CCSC2c2ccc(Cl)cc2)cc1 (centres undefined) do in these assays?
NS3 helicase inh: 5; HCV core dimer: -3; ABHD5 PLIN5 PPI: -21; PRMT1 FP inh: 84*; PRMT1 inh conf: 0

How did Cc1cc(C)n(CCCNC(=O)c2ccc(C)c(S(=O)(=O)N3CCOCC3)c2)n1 do in these assays?
HCV core dimer: -5; A3A deaminase: -2; ABHD5 PLIN5 PPI: -5; PRMT1 FP inh: -4; APOBEC3G inh: -4

Results for Cc1sc2ccccc2[n+]1CC(=O)O ?
NS3 helicase inh: 14; HCV core dimer: -3; A3A deaminase: -7; ABHD5 PLIN5 PPI: 0; PRMT1 FP inh: 48*; APOBEC3G inh: 0; PRMT1 inh conf: 54*

Results for COc1cccc(/C=N/n2c(COc3ccccc3)n[nH]c2=S)c1O ?
NS3 helicase inh: 15; HCV core dimer: 2; A3A deaminase: -5; ABHD5 PLIN5 PPI: -5; PRMT1 FP inh: -1; APOBEC3G inh: 12

What do the screens show for `CCc1noc(C)c1C(=O)OC(C)C(=O)Nc1cc([N+](=O)[O-])ccc1OC` (centres undefined)?
HCV core dimer: 1; A3A deaminase: -2; ABHD5 PLIN5 PPI: 2; PRMT1 FP inh: 98*; APOBEC3G inh: -9; PRMT1 inh conf: -2

Results for Cc1ccc2ccccc2[n+]1CCCS(=O)(=O)[O-] ?
NS3 helicase inh: 2; HCV core dimer: -4; A3A deaminase: 7; ABHD5 PLIN5 PPI: 3; PRMT1 FP inh: 2; APOBEC3G inh: 0

What do the screens show for `S=c1[nH]nc(COc2ccccc2)n1/N=C/c1ccc(Cl)c(Cl)c1`?
NS3 helicase inh: 12; HCV core dimer: 11; A3A deaminase: 2; ABHD5 PLIN5 PPI: -6; PRMT1 FP inh: 1; APOBEC3G inh: 3

How did CC[C@@H]1Cc2[nH][nH]c(=O)c2[C@H](c2ccc(Cl)cc2)O1 do in these assays?
ABHD5 PLIN5 PPI: -3; PRMT1 FP inh: 2

What do the screens show for `COc1ccccc1C(=O)Nc1ccc(S(=O)(=O)Nc2nccs2)cc1`?
NS3 helicase inh: -3; HCV core dimer: -4; A3A deaminase: 0; ABHD5 PLIN5 PPI: 4; PRMT1 FP inh: -2; APOBEC3G inh: 3

How did Cc1cc(=O)[nH]c(SCC(=O)Nc2ccc(C(=O)O)cc2)n1 do in these assays?
NS3 helicase inh: 12; HCV core dimer: 2; A3A deaminase: 3; ABHD5 PLIN5 PPI: -5; PRMT1 FP inh: 2; APOBEC3G inh: 3

Results for CCn1ccc2cc(OC)ccc2c1=S ?
NS3 helicase inh: 2; HCV core dimer: 7; A3A deaminase: -3; ABHD5 PLIN5 PPI: -1; PRMT1 FP inh: 2; APOBEC3G inh: 0

Results for CCn1c(C)c(P(=O)(N2CCOCC2)N2CCOCC2)c2ccccc21 ?
NS3 helicase inh: 4; HCV core dimer: 0; A3A deaminase: 6; ABHD5 PLIN5 PPI: -2; PRMT1 FP inh: -1; APOBEC3G inh: -4

How did CC(=O)c1ccc(NS(=O)(=O)c2cccc(C(=O)Nc3ccccc3C(=O)O)c2)cc1 do in these assays?
NS3 helicase inh: 15; HCV core dimer: -2; A3A deaminase: -6; ABHD5 PLIN5 PPI: -7; PRMT1 FP inh: -2; APOBEC3G inh: -5

How did NC(=O)/C=C\C(=O)Nc1cccc(C(F)(F)F)c1 do in these assays?
NS3 helicase inh: 4; HCV core dimer: 1; A3A deaminase: 2; ABHD5 PLIN5 PPI: 13; PRMT1 FP inh: 51*; APOBEC3G inh: 5; PRMT1 inh conf: 25*
